Measured values taken from BindingDB's records for doi:10.1021/jm0003844 (Pfizer, 2001).

The compounds below were run against Human immunodeficiency virus type 1 protease (Human immunodeficiency virus 1, UniProt Q72874) (assay: HIV-1 protease inhibition.).
Procedure, shortened: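 Affinity-purified HIV-1 protease (1.5 nM final) with 40 µM peptide substrate His-Lys-Ala-Arg-Val-Leu-(p-NO2-Phe)-Glu-Ala-Nle-Ser-NH2 and 1.0% DMSO. Buffer: 80 mM MES, 160 mM NaCl, 1.0 mM DTT, 1.0 mM EDTA, 0.1% PEG 8000, pH 6.2. Incubated 60 min at 37 °C, then quenched with TFA (2% final). Products separated by reverse-phase HPLC and read at 220 nm. Percent control derived from % conversion with vs without inhibitor; IC50 then determined.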

Structure (SMILES) | IC50
Cc1cc(SC2C(=O)CC(CCc3ccsc3CO)(C(C)C)OC2=O)c(C(C)(C)C)cc1CO (centres undefined) [3-(2-tert-Butyl-4-hydroxymethyl-5-methyl-phenylsulfanyl)-4-hydroxy-6-[2-(2-hydroxymethyl-thiophen-3-yl)-ethyl]-6-isopropyl-5,6-dihydro-pyran-2-one] | 14 nM
Cc1cc(SC2C(=O)CC(CCc3cscn3)(C(C)C)OC2=O)c(C(C)(C)C)cc1CO (centres undefined) [3-(2-tert-Butyl-4-hydroxymethyl-5-methyl-phenylsulfanyl)-4-hydroxy-6-isopropyl-6-(2-thiazol-4-yl-ethyl)-5,6-dihydro-pyran-2-one] | 1.3 nM
Cc1cc(SC2C(=O)CC(CCc3nc(C(C)C)cs3)(C(C)C)OC2=O)c(C(C)(C)C)cc1CO (centres undefined) [3-(2-tert-Butyl-4-hydroxymethyl-5-methyl-phenylsulfanyl)-4-hydroxy-6-isopropyl-6-[2-(4-isopropyl-thiazol-2-yl)-ethyl]-5,6-dihydro-pyran-2-one] | 14 nM
Cc1cc(SC2C(=O)CC(CCc3ncsc3C)(C(C)C)OC2=O)c(C(C)(C)C)cc1CO (centres undefined) [3-(2-tert-Butyl-4-hydroxymethyl-5-methyl-phenylsulfanyl)-4-hydroxy-6-isopropyl-6-[2-(5-methyl-thiazol-4-yl)-ethyl]-5,6-dihydro-pyran-2-one] | 1.3 nM
